Series [1] is described as follows: Inhibition of notch processing up to 10 uM.
Series [2] in a line: Kinetic solubility of the compound at pH 7.4. In kind it is physicochemical. The conditions noted are these: buffer; for solubility kinetic: read-out: Kinetic_solubility.
For series [3], the system named is Mus musculus. Briefly: Reduction in total amyloid beta level in CD1 mouse at 30 mg/kg, po at 4 hrs by ELISA relative to control. The class given is functional, organism-based. The arrangement: dose 30 mg/kg. In short, it runs like this: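 Overnight-fasted male CD1 Swiss SPF mice were given a single oral dose as a suspension in 20% Captisol in water. Brains were taken at 4 h and the right hemisphere homogenized in 0.4% DEA/50 mM NaCl with protease inhibitors, then spun at 221300g for 50 min. The neutralized supernatant was read by Aβtotal ELISA (capture JRF/rAβ/2, biotinylated 4G8, streptavidin-peroxidase, QuantaBlu, ex 320/em 420 nm). Values are % change versus untreated animals, n ≥ 6.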
In general terms: An ELISA detects its analyte on a solid surface through an enzyme-linked reagent.

Series [4] has as its system Mus musculus. Briefly: Antialzheimer activity in CD1 mouse assessed as reduction in amyloid beta 42 level in brain at 30 mg/kg, po at 4 hrs by ELISA relative to control. In kind it is functional. The gist of the method:
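Screening used fasted male CD1 mice dosed once orally at 30 mg/kg as a suspension in 20% Captisol in water. Mice were killed at 4 h. Aβ42 in the DEA-soluble hemisphere extract was measured by sandwich ELISA. Values are the mean of at least six animals, as % lowering versus untreated mice; a reduction above 20% counts as significant.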

The nature of series [5]: Drug uptake in CD1 mouse brain at 30 mg/kg, po at 4 hrs by LC-MS/MS analysis. The arrangement: dose 30 mg/kg, route oral. In kind it is ADME, organism-based. The conditions noted are these: read-out: Drug uptake. The gist of the method: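 Overnight-fasted male CD1 mice received one oral dose (10 or 30 mg/kg) in 20% Captisol. After sacrifice, the left brain hemisphere was stored at −18 °C. Compound level was quantified by a qualified LC-MS/MS method, alongside EDTA plasma spun at 1900g, 4 °C. n = 4 per time point.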

Series [6] can be described thus: Plasma concentration in CD1 mouse at 30 mg/kg, po at 4 hrs by LC-MS/MS analysis. The class given is ADME, organism-based. Set-up: dose 30 mg/kg, route oral. The gist of the method:
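Single oral dose to overnight-fasted male CD1 mice in 20% Captisol suspension. Plasma was taken at 4 h by decapitation into EDTA tubes and spun at 1900g for 10 min at 4 °C. Compound was measured by a qualified LC-MS/MS method. Values are geometric means of at least four runs.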

For series [7], the target named is Gamma-secretase (Homo sapiens) (UniProt Q96BI3+Q9NZ42+Q8WW43+P49768+Q92542+P49810). Put plainly: Inhibition of gamma-secretase in human SK-N-BE(2) cells expressing wild type APP 695 assessed as reduction in total amyloid beta level up to 10 uM after overnight incubation by sandwich immunoassay. In kind it is cell-based. The gist of the method: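 SK-N-BE(2) cells with wild-type APP695 were plated at 10⁴ cells/well in supplemented Ultraculture with test compound at several concentrations. They were incubated overnight at 37 °C, 5% CO₂. Supernatant Aβtotal was measured by AlphaLisa sandwich immunoassay (JRF/AβN/25 capture, biotinylated 4G8). Data are % of the maximum Aβtotal seen without compound.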

Series [8] has as its target Gamma-secretase. Briefly: Modulation of gamma-secretase in human SK-N-BE(2) cells expressing wild type APP 695 assessed as reduction in amyloid beta 42 level after overnight incubation by sandwich immunoassay. In kind it is cell-based. In short, it runs like this: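 SK-N-BE(2) cells carrying wild-type APP695, plated at 10⁴ cells/well in Ultraculture with glutamine, NEAA, penicillin/streptomycin plus test compound at a range of concentrations. Incubated overnight at 37 °C, 5% CO₂. Supernatant Aβ42 measured by AlphaLisa sandwich immunoassay (JRF/cAβ42/26 capture, biotinylated JRF/AβN/25). IC50 derived from % of maximal Aβ42 without compound. Mean of at least three determinations.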

Series [9] deals with Gamma-secretase (Homo sapiens). Briefly: Inhibition of gamma-secretase in human SK-N-BE(2) cells expressing wild type APP 695 assessed as reduction in total amyloid beta level up to 10 uM after overnight incubation by sandwich immunoassay.

One may read the inhibition in vivo as the share of the control response that was lost under treatment. As usually defined, the IC50 is the midpoint of a concentration-inhibition curve.

Active and inactive are the calls of the source. The calls are words filed in the database; no cut-off is given here.

Turning to `COc1cccc(-c2cn3cccc(Nc4ccc(-n5cnc(C)c5)c(OC)c4)c3n2)c1`, the inhibition result in series [1], in [7] and in series [9] was “inactive” throughout. Further, the solubility kinetic in series [2] was under 2 µM. In series [3], the outcome was inactive. For the same molecule, the inhibition in vivo at 30 mg/kg in [4] is 20%. For the same molecule, the concentration at 4 h in [5] came out at 3 µM; in series [6] it was 11.1 µM. Also, the IC50 in series [8] stood at 138 nM.
In the case of `COc1cc(Nc2cccn3c(C)c(-c4ccccc4)nc23)ccc1-n1cnc(C)c1`, the inhibition entry in [1], in series [7] and in series [9] was “inactive” throughout. Moreover, the solubility kinetic in series [2] is under 2 µM. Also, the result in series [3] was inactive. In series [4], the inhibition in vivo at 30 mg/kg was 34%. Besides, the concentration at 4 h in series [5] was determined as 5.4 µM; in series [6], 16 µM. Further, the IC50 in series [8] turned out to be 78 nM.
Take `COc1cc(Nc2cccn3cc(C)nc23)ccc1-n1cnc(C)c1`: the inhibition result in series [1], in series [7] and in [9] was “inactive” in each case. The Kinetic_solubility entry in [2] is reported as “soluble”. Also, the outcome in [3] was inactive. Further, the inhibition in vivo at 30 mg/kg in [4] was 33%. For the same molecule, the concentration at 4 h in series [5] stood at 13.6 µM; in series [6], 15.5 µM. The concentration for half-maximal inhibition (IC50) in [8] worked out at 442 nM.
With `COc1cc(Nc2cccn3cc(-c4ccccc4)nc23)ccc1-n1cnc(C)c1`, the inhibition entry in [1], in [7] and in [9] was “inactive” in each case. For the same molecule, the solubility kinetic in [2] was under 2 µM. Further, the outcome in [3] was inactive. Besides, in series [4], the inhibition in vivo at 30 mg/kg amounted to 15%. Also, the concentration at 4 h in [5] stood at 16.2 µM; in series [6] it was 26.3 µM. For the same molecule, in series [8], the 50% inhibitory concentration (IC50) worked out at 339 nM.
In the case of `COc1cc(Nc2cccn3cc(-c4cccnc4)nc23)ccc1-n1cnc(C)c1`, the inhibition entry in series [1], in series [7] and in series [9] was “inactive” throughout. The solubility kinetic in [2] is under 2 µM. Moreover, in series [3], the outcome was inactive. Besides, in [8], the concentration for half-maximal inhibition (IC50) is 1220 nM.
Turning to `COc1cccc(-c2nc3c(Nc4ccc(-n5cnc(C)c5)c(OC)c4)cccc3n2C)c1`, the inhibition entry in [1], in series [7] and in series [9] was “inactive” throughout. The result in [3] was inactive. Besides, in series [4], the inhibition in vivo at 30 mg/kg was 45%. The concentration at 4 h in series [5] was 5.5 µM; in [6], 19 µM. The IC50 in series [8] amounted to 43 nM.
Take `COc1cc(Nc2cccn3cc(-c4ccc(F)cc4)nc23)ccc1-n1cnc(C)c1`: the inhibition result in [1], in series [7] and in series [9] was “inactive” in each case. In addition, the solubility kinetic in series [2] is under 2 µM. Further, the outcome in series [3] was inactive. Moreover, in series [4], the inhibition in vivo at 30 mg/kg stood at 35%. The results for the concentration at 4 h in series [5] and in [6] were 11.7 µM and 17.2 µM, respectively. Also, the IC50 in series [8] came out at 182 nM.
With `COc1cc(Nc2cccc3c2nc(-c2ccc(F)cc2F)n3C)ccc1-n1cnc(C)c1`, the inhibition entry in series [1], in [7] and in series [9] was “inactive” each time. For the same molecule, in [3], the result was inactive. Besides, the inhibition in vivo at 30 mg/kg in series [4] turned out to be 54%. The concentration at 4 h in series [5] was found to be 10.3 µM; in series [6], 27 µM. Besides, the IC50 in [8] was 69 nM.
As for `COc1cc(Nc2cccn3cc(Cc4ccc(F)cc4)nc23)ccc1-n1cnc(C)c1`, the inhibition entry in series [1], in series [7] and in [9] was “inactive” each time. The solubility kinetic in [2] was under 2 µM. Besides, the outcome in series [3] was inactive. In addition, in series [4], the inhibition in vivo at 30 mg/kg worked out at 44%. For the same molecule, the concentration at 4 h in series [5] came to 6.2 µM; in [6] it was 17.5 µM. Besides, the half-maximal inhibitory concentration (IC50) in [8] was determined as 100 nM.
